# In ChEMBL document CHEMBL4033651, “Exploration of flexible phenylpropylurea scaffold as novel cardiac myosin activators for the treatment of systolic heart failure” (Eur J Med Chem, 2017):
# Legend:
# Rattus norvegicus [1] = assay: Positive inotropic activity in Sprague-Dawley rat heart assessed as left ventricular posterior wall thickness end systole at 16 ug/kg/min for 3 mins by echocardiographic analysis (reference value: 2.07 to 2.46 mm); format: functional
# Summary of the method: (§1)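 Male Sprague-Dawley rats, seven weeks old, anaesthetised with 1.5 % isoflurane given by nosecone. Compound infused through the right internal jugular vein, used as a central venous line. Left ventricular dimensions measured by echocardiography.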
# Rattus norvegicus [2] = assay: Positive inotropic activity in Sprague-Dawley rat heart assessed as left ventricular internal diameter end systole at 4 ug/kg/min for 3 mins by echocardiographic analysis (reference value: 2.50 to 4.78 mm); format: functional; summary of the method: as §1
# Oryctolagus cuniculus = organism: Oryctolagus cuniculus; assay: Activation of actin-stimulated rabbit psoas skeletal muscle myosin S1 fragment ATPase activity at 100 uM after 10 mins by spectrophotometric analysis
# Summary of the method: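 Rabbit skeletal S1 myosin with actin thin filament complex at pCa 6.5, in 20 mM Tris HCl pH 7.5, 15 mM KCl, 6 mM MgCl2, 1 mM ATP. Compound at single 100 uM dose, 10 min at room temperature. Cytophos stop; phosphate read at 650 nm. % activity versus blank-corrected DMSO control.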
# Rattus norvegicus [3] = assay: Positive inotropic activity in Sprague-Dawley rat heart assessed as fractional shortening at 8 ug/kg/min for 3 mins by echocardiographic analysis (reference value: 38.60 to 55.81%); format: functional
# Summary of the method: (§2)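 Seven-week-old male Sprague-Dawley rats under 1.5 % isoflurane via nosecone. Drug given through a right internal jugular vein central line. Left ventricular fractional shortening and ejection fraction measured by echocardiography with and without sample, expressed as % increase.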
# Rattus norvegicus [4] = assay: Positive inotropic activity in Sprague-Dawley rat heart assessed as ejection fraction at 2 to 16 ug/kg/min for 3 mins by echocardiographic analysis; format: functional; summary of the method: as §2
# Rattus norvegicus [5] = assay: Effect on hemodynamic parameters in Sprague-Dawley rat heart assessed as dPdT min at 8 ug/kg/min (reference value: -5462 to -4611 mmHg/s); format: functional
# Rattus norvegicus [6] = assay: Positive inotropic activity in Sprague-Dawley rat heart assessed as left ventricular internal diameter end diastole at 8 ug/kg/min for 3 mins by echocardiographic analysis (reference value: 5.66 to 7.80 mm); format: functional; summary of the method: as §1
# Rattus norvegicus [7] = assay: Effect on hemodynamic parameters in Sprague-Dawley rat heart assessed as end-diastolic pressure at 8 ug/kg/min (reference value: 7.68 to 9.83 mmHg); format: functional
# Rattus norvegicus [8] = assay: Effect on hemodynamic parameters in Sprague-Dawley rat heart assessed as heart rate at 8 ug/kg/min (reference value: 260 to 322 bpm); format: functional
# Rattus norvegicus [9] = assay: Effect on hemodynamic parameters in Sprague-Dawley rat heart assessed as end-diastolic pressure at 16 ug/kg/min (reference value: 7.68 to 9.64 mmHg); format: functional
# Rattus norvegicus [10] = assay: Positive inotropic activity in Sprague-Dawley rat heart assessed as left ventricular internal diameter end diastole at 4 ug/kg/min for 3 mins by echocardiographic analysis (reference value: 5.66 to 7.80 mm); format: functional; summary of the method: as §1
# Rattus norvegicus [11] = assay: Positive inotropic activity in Sprague-Dawley rat heart assessed as fractional shortening at 16 ug/kg/min for 3 mins by echocardiographic analysis (reference value: 38.60 to 55.81%); format: functional; summary of the method: as §2
# Rattus norvegicus [12] = assay: Positive inotropic activity in Sprague-Dawley rat heart assessed as heart rate at 8 ug/kg/min for 3 mins by echocardiographic analysis (reference value: 281 to 347 bpm); format: functional
# Rattus norvegicus [13] = assay: Positive inotropic activity in Sprague-Dawley rat heart assessed as heart rate at 16 ug/kg/min for 3 mins by echocardiographic analysis (reference value: 281 to 347 bpm); format: functional
# Rattus norvegicus [14] = assay: Effect on hemodynamic parameters in Sprague-Dawley rat heart assessed as dPdT min at 16 ug/kg/min (reference value: -5462 to -4611 mmHg/s); format: functional
# Rattus norvegicus [15] = assay: Positive inotropic activity in Sprague-Dawley rat heart assessed as fractional shortening at 4 ug/kg/min for 3 mins by echocardiographic analysis (reference value: 38.60 to 55.81%); format: functional; summary of the method: as §2
# Rattus norvegicus [16] = assay: Effect on hemodynamic parameters in Sprague-Dawley rat heart assessed as dPdT max at 16 ug/kg/min (reference value: 4162 to 5214 mmHg/s); format: functional
# Rattus norvegicus [17] = assay: Positive inotropic activity in Sprague-Dawley rat heart assessed as left ventricular posterior wall thickness end systole at 8 ug/kg/min for 3 mins by echocardiographic analysis (reference value: 2.07 to 2.46 mm); format: functional; summary of the method: as §1
# Rattus norvegicus [18] = assay: Positive inotropic activity in Sprague-Dawley rat heart assessed as left ventricular posterior wall thickness end systole at 4 ug/kg/min for 3 mins by echocardiographic analysis (reference value: 2.07 to 2.46 mm); format: functional; summary of the method: as §1
# Rattus norvegicus [19] = assay: Positive inotropic activity in Sprague-Dawley rat heart assessed as left ventricle fractional shortening at 2 to 16 ug/kg/min for 3 mins by echocardiographic analysis; format: functional; summary of the method: as §2
# Rattus norvegicus [20] = assay: Positive inotropic activity in Sprague-Dawley rat heart assessed as left ventricular internal diameter end diastole at 16 ug/kg/min for 3 mins by echocardiographic analysis (reference value: 5.66 to 7.80 mm); format: functional
# Rattus norvegicus [21] = assay: Effect on hemodynamic parameters in Sprague-Dawley rat heart assessed as end-systolic pressure at 16 ug/kg/min (reference value: 87.48 to 97.85 mmHg); format: functional
# Rattus norvegicus [22] = assay: Positive inotropic activity in Sprague-Dawley rat heart assessed as left ventricular internal diameter end systole at 8 ug/kg/min for 3 mins by echocardiographic analysis (reference value: 2.50 to 4.78 mm); format: functional; summary of the method: as §1
# Rattus norvegicus [23] = assay: Positive inotropic activity in Sprague-Dawley rat heart assessed as ejection fraction at 16 ug/kg/min for 3 mins by echocardiographic analysis (reference value: 67.16 to 85.81%); format: functional; summary of the method: as §2
# Rattus norvegicus [24] = assay: Positive inotropic activity in Sprague-Dawley rat heart assessed as ejection fraction at 8 ug/kg/min for 3 mins by echocardiographic analysis (reference value: 67.16 to 85.81%); format: functional; summary of the method: as §2
# Rattus norvegicus [25] = assay: Positive inotropic activity in Sprague-Dawley rat heart assessed as left ventricular posterior wall thickness end diastole at 16 ug/kg/min for 3 mins by echocardiographic analysis (reference value: 0.88 to 1.54 mm); format: functional; summary of the method: as §1
# Rattus norvegicus [26] = assay: Positive inotropic activity in Sprague-Dawley rat heart assessed as left ventricular internal diameter end systole at 16 ug/kg/min for 3 mins by echocardiographic analysis (reference value: 2.50 to 4.78 mm); format: functional; summary of the method: as §1
# Rattus norvegicus [27] = assay: Effect on hemodynamic parameters in Sprague-Dawley rat heart assessed as heart rate at 16 ug/kg/min (reference value: 274 to 322 bpm); format: functional
# Rattus norvegicus [28] = assay: Positive inotropic activity in Sprague-Dawley rat heart assessed as left ventricular posterior wall thickness end diastole at 8 ug/kg/min for 3 mins by echocardiographic analysis (reference value: 0.88 to 1.54 mm); format: functional; summary of the method: as §1
# Rattus norvegicus [29] = assay: Effect on hemodynamic parameters in Sprague-Dawley rat heart assessed as dPdT max at 8 ug/kg/min (reference value: 4162 to 5214 mmHg/s); format: functional
# Gallus gallus = organism: Gallus gallus; assay: Activation of actin-stimulated chicken gizzard smooth muscle myosin S1 fragment ATPase activity at 100 uM after 10 mins by spectrophotometric analysis
# Summary of the method: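 Chicken gizzard smooth muscle S1 myosin with actin plus tropomyosin at pCa 6.5, in 20 mM Tris HCl pH 7.5, 15 mM KCl, 6 mM MgCl2, 1 mM ATP. Compound at single 100 uM dose, 10 min at room temperature. Cytophos stop; phosphate read at 650 nm. % activity versus blank-corrected DMSO control.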
Activity (Oryctolagus cuniculus),SMILES,Activity (Rattus norvegicus [1]),Activity (Rattus norvegicus [2]),Activity (Rattus norvegicus [3]),Activity (Rattus norvegicus [4]),Activity (Rattus norvegicus [5]),Activity (Rattus norvegicus [6]),Activity (Rattus norvegicus [7]),Activity (Rattus norvegicus [8]),Activity (Rattus norvegicus [9]),Activity (Rattus norvegicus [10]),Activity (Rattus norvegicus [11]),Activity (Rattus norvegicus [12]),Activity (Rattus norvegicus [13]),Activity (Rattus norvegicus [14]),Activity (Rattus norvegicus [15]),Activity (Rattus norvegicus [16]),Activity (Rattus norvegicus [17]),Activity (Rattus norvegicus [18]),Activity (Rattus norvegicus [19]),further results
1.4%,O=C(NCCCc1ccccc1)NCc1ccccc1,3.03 mm,3.03 mm,73.53%,18.27%,-5583 mmHg/s,5.97 mm,10.71 mmHg,271 bpm,11.33 mmHg,5.57 mm,71.65%,412 bpm,412 bpm,-5405 mmHg/s,45.67%,4740 mmHg/s,2.68 mm,2.24 mm,30.04%,Activity (Rattus norvegicus [20]): 5.57 mm; Activity (Rattus norvegicus [21]): 94.26 mmHg; Activity (Rattus norvegicus [22]): 1.58 mm; Activity (Rattus norvegicus [23]): 95.44%; Activity (Rattus norvegicus [24]): 96.1%; Activity (Rattus norvegicus [25]): 1.71 mm; Activity (Rattus norvegicus [26]): 1.58 mm; Activity (Rattus norvegicus [27]): 272 bpm; Activity (Rattus norvegicus [28]): 1.49 mm; Activity (Rattus norvegicus [29]): 4644 mmHg/s; Activity (Gallus gallus): -3.7%
2.8%,COC(=O)N1CCN(Cc2cccc(NC(=O)Nc3ccc(C)nc3)c2F)CC1 [OMECAMTIV MECARBIL],2.77 mm,2.63 mm,61.03%,13.35%,-5547 mmHg/s,5.97 mm,6.21 mmHg,292 bpm,6.46 mmHg,6.41 mm,60.81%,370 bpm,367 bpm,-6342 mmHg/s,58.9%,6867 mmHg/s,2.68 mm,2.81 mm,20.32%,Activity (Rattus norvegicus [20]): 6.5 mm; Activity (Rattus norvegicus [21]): 108.91 mmHg; Activity (Rattus norvegicus [22]): 2.33 mm; Activity (Rattus norvegicus [23]): 89.17%; Activity (Rattus norvegicus [24]): 89.52%; Activity (Rattus norvegicus [25]): 1.36 mm; Activity (Rattus norvegicus [26]): 2.55 mm; Activity (Rattus norvegicus [27]): 297 bpm; Activity (Rattus norvegicus [28]): 1.23 mm; Activity (Rattus norvegicus [29]): 6143 mmHg/s; Activity (Gallus gallus): -5.5%
